Source: ChEMBL document CHEMBL2311535, “Development of second-generation indole-based dynamin GTPase inhibitors” (J Med Chem, 2013)

How the values were obtained:
[1] = Inhibition of sheep dyn1 after 30 mins by malachite green GTPase assay in presence of GTP; design: species or system Ovis aries
Method in brief: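 Compound (≤3% DMSO) was present for 30 min at 37 °C, shaking. The reaction was stopped with EDTA, Pi read by malachite green at 650 nm against a phosphate standard.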

HeLa = assay: Cytotoxicity against human HeLa cells at 30 uM after 8 hrs by trypan blue exclusion assay; type: cell-based
Method in brief: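 HeLa cells were treated with compound or vehicle (0.5% DMSO) for 8 h. Floating and adherent cells were pooled. Viability and membrane integrity were scored by Trypan Blue exclusion on an automated viability analyzer. Cytotoxicity (%) was normalized to drug/media background.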

Dynamin-2 = molecular target: T1, Dynamin-2 (Rattus norvegicus, UniProt P39052); assay: Inhibition of rat full length His6-tagged dyn2 using phosphatidylserine as substrate after 90 mins by malachite green GTPase assay in presence of GTP
T1 sequence (P39052 whole entry): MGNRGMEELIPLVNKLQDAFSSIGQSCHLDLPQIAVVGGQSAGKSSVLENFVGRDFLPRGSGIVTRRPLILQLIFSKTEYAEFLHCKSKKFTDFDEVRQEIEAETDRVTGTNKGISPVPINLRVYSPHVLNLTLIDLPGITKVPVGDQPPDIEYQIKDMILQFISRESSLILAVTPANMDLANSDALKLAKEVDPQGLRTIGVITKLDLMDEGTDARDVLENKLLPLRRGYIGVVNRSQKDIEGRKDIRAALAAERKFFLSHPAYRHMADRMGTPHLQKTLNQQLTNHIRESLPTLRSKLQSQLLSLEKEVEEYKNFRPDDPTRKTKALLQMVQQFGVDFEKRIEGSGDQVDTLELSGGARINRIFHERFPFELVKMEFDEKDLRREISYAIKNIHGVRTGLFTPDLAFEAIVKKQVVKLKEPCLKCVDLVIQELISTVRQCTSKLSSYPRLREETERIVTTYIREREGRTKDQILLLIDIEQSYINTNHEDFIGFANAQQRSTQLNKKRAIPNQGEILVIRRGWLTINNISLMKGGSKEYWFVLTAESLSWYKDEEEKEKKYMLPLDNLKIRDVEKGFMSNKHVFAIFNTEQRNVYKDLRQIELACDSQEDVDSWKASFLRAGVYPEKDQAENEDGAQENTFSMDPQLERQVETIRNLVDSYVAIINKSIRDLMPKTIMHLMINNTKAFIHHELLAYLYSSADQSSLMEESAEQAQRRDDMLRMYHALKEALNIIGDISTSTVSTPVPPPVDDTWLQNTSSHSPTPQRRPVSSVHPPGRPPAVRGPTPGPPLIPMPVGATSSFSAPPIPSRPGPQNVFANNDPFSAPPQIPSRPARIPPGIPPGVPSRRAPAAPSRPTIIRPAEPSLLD
Method in brief: (§1)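 Normalized conditions: 50 nM sheep brain dynI or recombinant His6 full-length rat dynII (Sf21-expressed) was preincubated with 10 μg/mL PS for 15 min at RT. Reactions then ran in Tris/NaCl/Mg²⁺/Tween buffer pH 7.4 with leupeptin, AEBSF, 300 μM GTP and compound at 37 °C, 800 rpm: 10 min for dynI, 90 min for dynII. They were stopped with EDTA, and Pi was read by malachite green. Selectivity is the ratio of the two IC50s.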

[2] = Inhibition of sheep full length dyn1 using phosphatidylserine as substrate after 10 mins by malachite green GTPase assay in presence of GTP; design: species or system Ovis aries; method in brief: as §1
[3] = Selectivity ratio of IC50 for sheep dyn1 receptor to IC50 for rat dyn2 receptor; method in brief: as §1

| IC50 ([1]; read-out: IC50) | IC50 (Dynamin-2) | SMILES | also measured |
| --- | --- | --- | --- |
| – | – | CCCCCCCCNC(=O)/C(C#N)=C/c1cn(CC(=O)Nc2ccc3c(c2)OCO3)c2ccccc12 | IC50 [1]: Not Active |
| 1.3 µM | 16 µM | CCCCCCCCNC(=O)/C(C#N)=C/c1cn(CCCN(C)C)c2ccccc12 | Activity (HeLa): 80%; IC50 [2]: 6.9 µM; Ratio IC50 [3]: 2.3 |
| 18 µM | – | CCCCCCCCNC(=O)/C(C#N)=C/c1cn(CC(O)CN2CCOCC2)c2ccccc12 (centres undefined) | – |
| 2.3 µM | – | CCCCCCCCNCc1cn(CCCN(C)C)c2ccccc12 | – |
| – | 7.5 µM | CCCCCCCCCCNCc1cn(CCCN(C)C)c2ccccc12 | – |
